GRK2 inh: compounds blocking aptamer binding on GRK2 – biochemical, human GRK2, bead flow cytometry, HTS, primary screen. Beta-adrenergic receptor kinase 1 (Homo sapiens), P25098. FAM-aptamer displacement from GRK2. inhibition of aptamer binding, % at 10 µM. hit rate 0.59% among 330,000. AID 488847, 2010;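 active = inhibition of aptamer binding above 40%, roughly 3 SD of noise, on plates passing a quality check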;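 note: median bead fluorescence of bound FAM aptamer so fluorescent compounds give negative values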
SR-BI DiI inh: inhibitors of SR-BI mediated HDL lipid uptake, primary screen, ldlA[mSR-BI] cells, fluorescence, single point; Scavenger receptor class B member 1 (Mus musculus), Q61009; ldlA[mSR-BI] CHO cells, DiI-HDL uptake fluorescence, 3 h; inhibition, % at 12.5 µM; hit rate 0.96% among 320,000;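 active = mean replicate inhibition of at least 70% and a set share of replicates each scoring 70 or more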
Rin1-Abl PPI inh: inhibitors of Rin1-Abl protein binding, primary screen, biochemical, TR-FRET. AID 588664, 2011. Tyrosine-protein kinase ABL1 (Homo sapiens) + Ras and Rab interactor 1 (Homo sapiens), …. inhibition, % at 7.35 µM. hit rate 0.4% among 360,000; in the data active = inhibition above about 5%, passing the limit was not always enough
SR-BI DiI-HDL act: activators of SR-BI mediated DiI-HDL uptake, primary screen, ldlA[mSR-BI] CHO cells, DiI fluorescence; 3 h; 100 = double the neutral-control signal; activation, % at 12.5 µM; hit rate 0.096% among 320,000; AID 504775, 2011;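 active = mean replicate activation of at least 60% and every replicate at or above 60%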
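Material: SR-BI-overexpressing, LDLR-lacking CHO cells | Dosing: Single compound concentration, delivered by pin transfer | Probe or stimulus: Labelled HDL, 10 µg/mL | Signal: Bottom-read cell fluorescence after medium removal, ex 550/em 595 nm | Schedule: 3 h, 37 °C | Evaluation: HDL uptake via cellular fluorescence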
Of the large screens only hits and unclear results are named; the others gave an inactive call. Hits are enriched below; roughly 1.9% of the tested compounds scored in any of these assays.

Cc1noc(C)c1S(=O)(=O)N(C)C[C@@H]1OCc2cnnn2CCCC(=O)N([C@H](C)CO)C[C@@H]1C	none (no result: GRK2 inh, SR-BI DiI inh, SR-BI DiI-HDL act)
S=C(Nc1ccc(Cl)cc1)c1nc2ccccc2[nH]1	SR-BI DiI inh 123.3
COC(=O)c1ccc(S(=O)(=O)NCc2ccc(S(N)(=O)=O)cc2)o1	none
C#CCOCCOCCOCCNc1nc(N2CCOCC2)nc(N2CCN(C(=O)[C@H](Cc3cc4ccccc4[nH]3)n3cc([C@@H](N)C(C)CC)nn3)CC2)n1 (some centres undefined)	none
CCN(CC)C(=O)c1cccc(-c2csc(C(O)c3ccc(F)c(F)c3)n2)c1 (centres undefined)	none (no result: GRK2 inh, SR-BI DiI inh, SR-BI DiI-HDL act)
CCOc1ccc(C(C)=O)cc1COC(=O)c1ccc2c(c1)NC(=O)CS2	SR-BI DiI inh 80
C/C(=C\C(=O)c1ccc(Br)cc1)NNC(=O)c1ccccc1	SR-BI DiI inh 86
CCN1C(=O)[C@@H]2[C@@H]3CN(S(=O)(=O)c4ccc(C)cc4)[C@@H](c4ccccc4Cl)[C@@H]3C(=O)C[C@@H]2C1=O	none (no result: GRK2 inh, SR-BI DiI inh, SR-BI DiI-HDL act)
COC(=O)c1ccc(NC(=O)c2ccc(NC(=O)c3ccco3)cc2)cc1	GRK2 inh 83.0
CCOC(=O)C1(Cc2ccccc2C)CCCN(C(=O)CCc2cccnc2)C1 (centres undefined)	none
COc1ccc(C(=O)N/N=C/c2ccc(OC)c(COc3ccccc3)c2)cc1	none
CC(C)COc1cccc(-c2cc(C(=O)N/N=C/c3ccncc3)c3ccccc3n2)c1	SR-BI DiI inh 79
COc1cc(OC)cc(C(=O)NCCNc2nc3cc(C)cc(C)c3cc2C#N)c1	none
CCN(CC)S(=O)(=O)c1ccc2oc(C(=O)Nc3ccc(OC)cc3OC)c(C)c2c1	SR-BI DiI inh 77
Cc1cc(Br)c2c(c1)C1(OCCO1)C(=O)N2	none
CC(C)(C)c1ccc(-c2nc(O)c(CC(=O)O)s2)cc1	GRK2 inh 51 (no result: SR-BI DiI inh, Rin1-Abl PPI inh, SR-BI DiI-HDL act)
CCOC(=O)C(C#N)=CN1CCNc2ccccc21	none (no result: GRK2 inh)
Cc1c(C(=O)c2ccc(F)cc2F)c2ccccn2c1CCC#N	none
O[C@@H]1CN(Cc2cccs2)[C@@H](c2ccc(Cl)cc2)C[C@H]1n1cc(-c2ccc(F)cc2)nn1	none (no result: GRK2 inh, SR-BI DiI inh, SR-BI DiI-HDL act)
Cc1nc(N2CCCCC2)c2c(C)c(C(=O)Nc3cccc(C(F)(F)F)c3)sc2n1	SR-BI DiI inh 78
Cc1ccccc1C(=O)NCC(=O)NC1CC1	none
CSc1ncc(CN2CCC(C(=O)Nc3cccc(-c4cscn4)c3)CC2)cn1	none
Cc1ccsc1/C=N/NC(=O)c1ccc(-n2cccc2)cc1	SR-BI DiI inh 77
C#CCOCCOCCOCCNc1nc(N2CCN(C(=O)C(Cc3cc4ccccc4[nH]3)n3cc(C(N)C(C)CC)nn3)CC2)nc(N2CCN(C(=O)C(Cc3cc4ccccc4[nH]3)n3cc(C(N)C(C)CC)nn3)CC2)n1 (centres undefined)	SR-BI DiI-HDL act 67 (no result: GRK2 inh, Rin1-Abl PPI inh)
C/C(CCc1ccc2c(c1)OCO2)=N\N=C1\NC(=O)CC(C(=O)Nc2ccccc2F)S1 (centres undefined)	SR-BI DiI inh 73
COc1cccc(/C=N/NC(=O)c2cc(-c3ccccn3)nc3ccccc23)c1O	SR-BI DiI inh 103
C#CCOCCOCCOCCNc1nc(N2CCN(C(=O)CCCCCCCCCCNC(=O)[C@@H](CCSC)n3cc(CCO)nn3)CC2)nc(N2CCN(C(=O)CCCCCCCCCCNC(=O)[C@H](CCCN=C(N)N)n3cc(C[C@@H](C)CC)nn3)CC2)n1	Rin1-Abl PPI inh 27
Cc1cc(C)cc(-n2nnnc2-c2cn(C)nc2C(F)(F)F)c1	Rin1-Abl PPI inh 7.5
O=C(Nc1cccc(C(F)(F)F)c1)Nc1ccc(N2CCCC2)c(S(=O)(=O)Nc2ccccc2Cl)c1	SR-BI DiI inh 91
COc1ccc(Br)cc1/C=N/NC(=O)c1cc(OC)c(OC)c(OC)c1	SR-BI DiI inh 75
O=C(CN1C(=O)C(=O)N(C2CCCC2)C1=O)Nc1ccc(F)cc1F	none (no result: GRK2 inh)
CC(OC(=O)c1cccc(-n2cnnn2)c1)C(=O)Nc1ccc(F)cc1Cl (centres undefined)	none
O=C(N/N=C/c1ccc(O)c(O)c1O)/C(=C/c1ccc([N+](=O)[O-])cc1)NC(=O)c1ccccc1	SR-BI DiI inh 98, Rin1-Abl PPI inh 15
CCN(CC)C(=O)C1=C(C)N(CCCOC)C(=O)C(CC(=O)NC(c2ccccc2)c2ccccc2)C1 (centres undefined)	none (no result: GRK2 inh, SR-BI DiI inh, SR-BI DiI-HDL act)
COC(=O)NC(=C(Cl)Cl)S(=O)(=O)c1ccccc1	SR-BI DiI-HDL act 73
CC1(C(=O)NCc2ccco2)CCN1C(=O)C1(c2ccccc2)CC1 (centres undefined)	none (no result: GRK2 inh, SR-BI DiI inh, SR-BI DiI-HDL act)
C[C@@H]1CN([C@H](C)CO)C(=O)CCCn2cc(nn2)CO[C@H]1CN(C)C(=O)C1CCCCC1	none (no result: GRK2 inh, SR-BI DiI inh, SR-BI DiI-HDL act)
CC(=O)Nc1scc(C)c1-c1nc2ccccc2s1	none
CCCCN(C)c1c(C)nc2ccc(C(=O)NCc3ccc4c(c3)OCO4)cn12	none (no result: GRK2 inh, SR-BI DiI inh, SR-BI DiI-HDL act)
CCCC(=O)Nc1ccc(C(=O)Nc2cc(C(F)(F)F)ccc2Cl)cc1	SR-BI DiI inh 73.9
O=C(N/N=C/c1c[nH]c2ccccc12)c1cc(-c2ccc3ccccc3c2)n[nH]1	SR-BI DiI inh 72.7
Cc1ccc(Cl)cc1Nc1nc(-c2sc(NC(=O)c3cccc(Cl)c3)nc2C)cs1	none (no result: SR-BI DiI inh, Rin1-Abl PPI inh, SR-BI DiI-HDL act)
COc1ccc2sc(-c3ccc(N(C)C)cc3)c(-c3cnc(OC)nc3)c2c1	SR-BI DiI inh 82.0
O=C(COc1ccccc1)N[C@@H]1c2ccccc2CC[C@@H]1O	none
COc1ccc(/C=C(/NC(=O)c2ccccc2)C(=O)N/N=C/c2sccc2C)cc1	SR-BI DiI inh 78
COc1ccc(OC)c(NC(=O)c2cccc(C)c2[N+](=O)[O-])c1	SR-BI DiI inh 73
Cc1cc(C(=O)Nc2cc(S(C)(=O)=O)ccc2Cl)c(C)o1	none
CCOc1ccc(C2C(C#N)=C(N)Oc3nc[nH]c(=O)c32)cc1 (centres undefined)	none
Cc1noc(C)c1-c1ccc(C(=O)N2CCN(C)CC2)c2occc12	none (no result: GRK2 inh, SR-BI DiI inh, SR-BI DiI-HDL act)
Nc1c(C(=O)Nc2ccccc2)sc2nc3c(c(-c4ccco4)c12)CCC3	SR-BI DiI inh 80
O=[N+]([O-])c1cccc(NC(=S)Nc2nc(-c3ccccc3Cl)cs2)c1	SR-BI DiI inh 84
Cc1ccc(NC(=O)c2cc3c(s2)CCCC3)cc1	none
C/C(=N\NC(=S)NCc1ccccc1)c1ccc2ccccc2c1	GRK2 inh 98
COc1ccc(NC(=O)CSc2nnnn2C2CCCC2)cc1S(=O)(=O)N1CCOCC1	none (no result: GRK2 inh, SR-BI DiI inh, SR-BI DiI-HDL act)
COc1ccc(C2CC(c3ccccc3)=NN2c2ccc(Cl)c(C(=O)O)c2)cc1 (centres undefined)	none
COc1cc(C(=O)N/N=C/c2ccsc2C)cc(OC)c1OC	none
CCC(=O)Nc1cccc(C2=NN(c3ccccc3)C(c3ccc(OC)cc3)C2)c1 (centres undefined)	SR-BI DiI inh 70.3
O=C(CN1CC[n+]2c(-c3cccs3)csc21)c1ccc(-c2ccccc2)cc1	SR-BI DiI inh 77
CCC(=O)N1CCN(c2ccc(Cl)cc2NC(=O)c2ccc(N3CCCC3)c([N+](=O)[O-])c2)CC1	SR-BI DiI inh 76
COc1ccc(NC(=S)c2ccncc2)cc1	none
CC(=O)NC(Cc1ccccc1)C(=O)Oc1ccc2ccccc2c1 (centres undefined)	none (no result: GRK2 inh)
CCOC(=O)c1sc(NC(=O)CSc2nc3c(cc2C#N)CCCCCC3)c(C#N)c1C	SR-BI DiI inh 75
CCc1nnc(NC(=O)c2ccc(OCc3c(C)noc3C)c(OC)c2)s1	SR-BI DiI inh 84
O=S(=O)(c1c(F)cccc1F)N(CCc1ccc(F)cc1)C[C@@H](O)COCc1ccccc1	none (no result: GRK2 inh)
CCOC(=O)C(=O)Nc1nc(-c2ccccc2)c(-c2ccccc2)o1	none
CCOC(=O)/C(=C\C=C1/Sc2cc(OCC)c(OCC)cc2N1CC)C(C)=O	SR-BI DiI inh 78
